Test results from ChEMBL document CHEMBL2417549, “Identification of 2,3-dihydro-1H-pyrrolo[3,4-c]pyridine-derived ureas as potent inhibitors of human nicotinamide phosphoribosyltransferase (NAMPT)” (Bioorg Med Chem Lett, 2013).

Assays:
[1] = Apparent permeability across apical to basolateral side in MDCK cells at 10 uM by LC-MS/MS analysis; type: ADME, cell-based, Canis lupus familiaris; conditions: dog
In short: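 Apparent permeability, Papp A-B, measured across MDCK cell monolayers. Mean of at least two runs.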

[2] = Volume of distribution at steady state in NCR nude mouse at 5 mg/kg, iv; type: ADME, organism-based; set-up: dose 5 mg/kg, route intravenous; conditions: in vivo, read-out: Vdss
In short: (§1)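 Female NCR nude mice given a single 5 mg/kg IV or oral dose as a solution in 35:10:15:40 PEG400:EtOH:PG:H2O. Plasma concentration-time profiles were used to derive Cmax, Tmax, Vss, CL, half-life and bioavailability.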

[3] = Cmax in NCR nude mouse at 5 mg/kg, po; type: ADME, organism-based; set-up: dose 5 mg/kg, route oral; conditions: in vivo; in short: as §1
[4] = Tmax in NCR nude mouse at 5 mg/kg, po; type: ADME, organism-based; set-up: dose 5 mg/kg, route oral; conditions: in vivo; in short: as §1
[5] = Oral bioavailability in NCR nude mouse at 5 mg/kg; type: ADME, organism-based; conditions: in vivo; in short: as §1

Q: With `O=C(NCc1ccc(S(=O)(=O)C2CCN(C3COC3)CC2)cc1)N1Cc2ccncc2C1` as the compound, how does the Papp A→B at 10 µM [1] read?
A: 0.1 ×10⁻⁶ cm/s

Q: Which Papp A→B at 10 µM [1] does the source give for `Nc1ccc(S(=O)(=O)c2ccc(CNC(=O)N3Cc4ccncc4C3)cc2)cn1` here?
A: 0.5 ×10⁻⁶ cm/s

Q: With `Cc1ccc(S(=O)(=O)c2ccc(CNC(=O)N3Cc4ccncc4C3)cc2)cn1` as the compound, how does the Vd [2] read?
A: 2.04 L/kg

Q: What about the Cmax [3] of the same compound?
A: 330 nM

Q: What about the Papp A→B at 10 µM [1] of the same compound?
A: 2.5 ×10⁻⁶ cm/s

Q: What about the Tmax [4] of the same compound?
A: 15 min

Q: What about the bioavailability [5] of the same compound?
A: 20.3%

Q: With `O=C(NCc1ccc(S(=O)(=O)c2ccccc2)cc1)N1Cc2ccncc2C1` as the compound, how does the Papp A→B at 10 µM [1] read?
A: 8.3 ×10⁻⁶ cm/s

Q: For `CC(C)n1cc(S(=O)(=O)c2ccc(CNC(=O)N3Cc4ccncc4C3)cc2)cn1`, which Papp A→B at 10 µM [1] is on record?
A: 4.1 ×10⁻⁶ cm/s

Q: For `O=C(NCc1ccc(S(=O)(=O)C2CCN(C3CCOCC3)CC2)cc1)N1Cc2ccncc2C1`, which Papp A→B at 10 µM [1] is on record?
A: 0.1 ×10⁻⁶ cm/s
